Measurements published in ChEMBL document CHEMBL4513216, “Probing the Open Global Health Chemical Diversity Library for Multistage-Active Starting Points for Next-Generation Antimalarials” (ACS Infect Dis, 2020).

Assay: Toxicity liver stage against HepG2, at 10uM
Assay type: cell-based
Set-up: test concentration 10 uM, cell line HepG2-A16-CD81EGFP
Details: human, HepG2-A16-CD81EGFP cells; read-out: INHIBITION
How it was run: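 Uninfected HepG2-A16-CD81EGFP cells, 3 × 10^3 per well, 1536-well, plated on prespotted compound at 10 μM final, parasite-free screening media added to match infected plates; puromycin 10 μM positive, DMSO 0.5% negative; run in parallel with 48 h PbLuc assay at 37 °C, 5% CO2; viability by CellTiter-Glo luminescence, normalized to controls.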

SMILES | cytotoxicity at 10 µM [%]
Cc1ncnc2c1CCN(Cc1ccc3c(c1)OCO3)CC2 | -9.23
O=C(Cc1cccnc1)N1CCCC(c2cc(C(F)(F)F)[nH]n2)C1 (stereo unspecified) | -42.6
Cc1noc(CCCC(=O)NC(C)c2ccccn2)n1 (stereo unspecified) | -10.9
CCn1nc(C)c(CNC(=O)c2nnc3ccc(Cl)cc3n2)c1C | 8.1
CC(C)OCCC(=O)N(C)CCCc1cc(-c2ccccc2)no1 | -15.3
Cc1ccccc1CNC(=O)c1ccccc1-n1cnc(CN)c1 | -7.22
Cc1cnn(CCNCc2ccc(C#N)cc2)c1 | -10.7
N#Cc1c(Cl)nsc1NCc1ccc(N2CCSCC2)cc1 | 1.24
CCc1cnc(C)nc1NCCN1CCCCCC1 | -10.8
Cc1cc(C)n(C2CCCN(C(=O)c3ccc(N(C)C)nn3)C2)n1 (stereo unspecified) | -9.31
Cc1ccc(O[C@@H]2C[C@H]3CN(c4ncc(F)cn4)CCN3C2)cc1 | 35.3
O=C(c1cscn1)N1CCC2(CC1)CCN(S(=O)(=O)c1ccccc1)C2 | 10.5
O=S(=O)(c1ccccc1)N1CCC2(CCCN2Cc2cccnc2)C1 (stereo unspecified) | -73.5
Cc1ccc(CNC(=O)N2CCN(S(C)(=O)=O)CC2)n1C | 2.22
COC(=O)CN(C)C1CCc2ccccc21 (stereo unspecified) | -7.59
Cc1csc(CN2CC[C@H]3C[C@@H](c4noc(C)n4)O[C@@H]3C2)n1 | -1.2
CN(C)C(=O)CN1CCCC1c1cccc(Cc2ccccc2F)n1 (stereo unspecified) | -6.94
CCS(=O)(=O)N1CCC(c2nc3ccc(-c4ccccc4)cn3n2)CC1 | -7.41
N#Cc1ccnc(NCc2cc3n(n2)CCCN(C(=O)C2CCC2)C3)c1 | -135
CN(C)c1cc(C2CCCN(C(=O)c3ccc(=O)[nH]n3)C2)ccn1 (stereo unspecified) | -9.04
CC[C@H]1N(Cc2ccc(OC)cc2)CCC[C@]12CCC(=O)N2C | -5.6
CCOC(=O)CNC(=O)C1CN(C(=O)c2cnccn2)C1 | 2.63
COc1cc(CN(C)C(=O)Nc2cc(C)on2)ccc1SC | -10.7

SMILES | cytotoxicity at 10 µM [%]
CCOc1ccc(C(=O)N2Cc3cnc(CC(C)C)nc3C2)o1 | 7.18
CCOc1ccc(NC(=O)NCC(C)(O)c2cccs2)cc1 (stereo unspecified) | -0.579
Cc1cnc2c(S(=O)(=O)N(C)C3CCS(=O)(=O)C3)cccc2c1 (stereo unspecified) | -5.44
CN(CC1(CO)CCCC1)C(=O)c1cc(COc2ccccc2F)[nH]n1 | 6.2
O=C1CN(C(=O)c2cc(Cl)ccc2F)c2ccncc2N1 | 5.92
COc1cc(CNc2nc(N3CCOCC3)ns2)cc(OC)c1OC | -5.23
Cc1cccc(C(=O)N2C[C@@H]3OCCN(C(C)C)[C@@H]3C2)n1 | -9.2
O=C(Cc1cccc(Cl)c1)Nc1cnccc1SCCCO | -7.04
c1ccc(Cc2noc(CCNC3CCOC4(CCOCC4)C3)n2)cc1 (stereo unspecified) | -0.872
Cc1nc(CN2CCCC(NCc3cccc4ccccc34)C2)no1 (stereo unspecified) | -0.819
O=C(c1cnc(-c2cccnc2)nc1)N1CCSCC1 | 0.431
Cc1ccccc1C(=O)N1CC2(COC(C)(C)OC2)C1 | 4.56
Cc1cnc(N)c(C(=O)C2CCN(C(=O)c3cnc(C)nc3C)CC2)c1 | -18
Cc1cc(N2CC[C@H](O)C2)n2nc(C)c(C)c2n1 | -3.62
COCCN1CC(C(=O)NCc2ccnc(-n3cccn3)c2)CC1=O (stereo unspecified) | -5.07
Cc1cc(C)n(CC2CCCN2C(=O)c2cnccn2)n1 (stereo unspecified) | 6.41
CCc1noc(CNc2cccc(C(=O)N3CCSCC3)c2)n1 | -5.73
CC(C)CNC(=O)C1(Cc2ccccc2-c2ccccc2)CCNC1 (stereo unspecified) | -17.8
CCCn1cc(-c2cc(C(=O)N(C)C)c3ccc(OC)cc3n2)cn1 | 6.22
CCN1CCN(C(=O)c2ccc(OC)nn2)c2ccccc21 | -1.78
CCCN1CCCC2(CCN(S(=O)(=O)N3CCC(OC)CC3)C2)C1=O (stereo unspecified) | 1.48
CC(=O)c1ccc(N2CCN(C(=O)NCc3cc[nH]n3)CC2)cc1 | -2.17
CC(C)c1nnc(CN2CC(n3cccn3)C2)o1 | -149

SMILES | cytotoxicity at 10 µM [%]
COc1ccc(CN2CCN(C(C)=O)CC2)cc1SC(F)(F)F | 7.31
O=C1NCC2(CCCN(C(=O)c3csc(-c4cccs4)n3)C2)O1 (stereo unspecified) | 0.55
CC(C)(C)SCC(=O)Nc1cc(-n2nnnc2C2CC2)ccc1F | -12
O=C(Nc1ccc(-c2csnn2)cc1)N1CCN2CCCCC2C1 (stereo unspecified) | -7.23
Cc1cccc(C(=O)NCc2ccc(N3CCCCCC3)nc2)n1 | -5.34
CSc1ccc(CNC2(c3ccc(F)cc3)CCOCC2)cc1 | -4.51
CC(C(=O)NC(N)=O)N(C)CCCc1cc(-c2ccccc2)no1 (stereo unspecified) | -8.63
CN(CC(O)C(F)(F)F)C(=O)Nc1cccc(C(F)F)c1 (stereo unspecified) | 5.46
Cc1nc(-c2ccccc2C)n(CC(=O)NC(C)C2CC2)n1 (stereo unspecified) | 20.8
CC(C)(C)CN1CCN2C(=O)N(C3CCCCC3)C[C@H]2C1 | 4.91
OCC1(CCOc2ccccc2)CCCN(c2ccc(Cl)cn2)C1 (stereo unspecified) | 7.52
Cc1ccc(CN2CCOC3(CCN(C(=O)N4CCCC4)CC3)C2)cc1 | 5.7
CC(=O)N1CCCC(c2ccnc(Nc3cnccn3)c2)C1 (stereo unspecified) | 9.37
Cc1csc(C(C#N)C(=O)NCc2ccccc2)n1 (stereo unspecified) | 4.02
CC(=O)N[C@@H]1CN(Cc2ccccc2-n2nc(C)cc2C)C[C@H]1C(C)C | 4.01
CN(C)S(=O)(=O)c1ccc(F)c(NC(=O)COCC2CC2)c1 | 3.71
COc1ccc(CC(=O)N2CC(=O)NCC(C)(C)C2)cc1 | -0.634
Cc1sc2c(C3CCCN(C(C)C)C3)nc(C)n2c1C (stereo unspecified) | -13.8
COc1ccc(C(=O)N2CCN(CCO)CC2)c(F)c1 | -3.79
Cc1nccn1-c1cc(CNC(=O)CCNC(=O)OC(C)(C)C)ccn1 | -1.7
O=C(NCc1cn2c(n1)SCC2)c1cn(CCN2CCCCC2)nn1 | -3.69
COc1ccc(-c2cnc(CN(CC(N)=O)C3CCCC3)o2)cc1 | -7.95
CCC(NC(=O)CN(C)Cc1ccc(C)o1)c1ccc(Br)cc1 (stereo unspecified) | 35.5

SMILES | cytotoxicity at 10 µM [%]
COc1cccc(C(=O)N(C)Cc2ncc(C)c(OC)c2C)c1OC | -7.02
O=C([C@H]1C[C@@H]2CCN(C3CCOCC3)C[C@H]2O1)N1CCCC1 | 7.31
CN1CCN(c2ncccn2)CC1C(N)=O (stereo unspecified) | 15.4
Cc1ccc(C(=O)N(C)Cc2cc(Br)cs2)cn1 | 9.06
COc1c(C2CCCN2CC(=O)Nc2cc(C)no2)c(C)nn1C (stereo unspecified) | -2.77
COCCn1cnc2ccc(NC(=O)c3c(C)noc3C)cc2c1=O | 4.13
CS(=O)(=O)CCSc1n[nH]c(-c2ccc3c(c2)CCC3)n1 | -2.14
CCn1ccnc1CN1CCNCC1C (stereo unspecified) | -3.03
COCCn1cc(-c2cc(C(=O)N3CCCC3)c3ccccn23)nc1C | 8.61
O=C(O)CCCN1C[C@@H](c2ccccc2F)[C@@]2(CCCCC(=O)N2)C1 | 4.6
O=C1O[C@@H]2CN(Cc3ccccn3)C[C@@H]2N1CCCc1ccc(F)cc1 | -0.687
OC1(c2ccc(F)cc2)CCN(Cc2ccccc2N2CCCC2)CC1 | 20.5
O=C(Cc1cccs1)Nc1cnn(C2CCOC2)c1 (stereo unspecified) | -7.86
Cc1nsc(N2CCCN(C(=O)CCc3ccsc3)CC2)n1 | 3.8
COCCNC(=O)CN1CCCC1c1c(C)nn(C)c1Cl (stereo unspecified) | -0.185
O=C1NCCN1C1CCN(Cc2coc(-c3ccc(F)cc3)n2)CC1 | -3.52
O=C(c1cccnc1)N1CCc2c(COCC3CC3)cncc2C1 | -77.2
O=C(c1cnc2ccc(F)cc2c1NCc1ccco1)N1CCCCC1 | 9.34
CC(C)c1nc(CNC2CCN(C(=O)OC(C)(C)C)CC2)cs1 | -1.72
Cn1ccnc1CN1CCN(CC(O)c2cccc(F)c2)CC1 (stereo unspecified) | 1.59
Cc1nc(-c2ccsc2)ccc1C(=O)N(C)CC1CC1 | 2.83
Cc1cc(CN2CCO[C@H]3[C@H](OCc4csc(C)n4)CC[C@@H]32)no1 | 5.86
COCCNC(=O)c1cnc(C)nc1C | 24.5

SMILES | cytotoxicity at 10 µM [%]
O=S1(=O)C[C@@H]2[C@H](C1)N(Cc1ncc[nH]1)CCN2CCCc1ccccc1 | 0.662
CCOC1CCN(C(=O)c2cnn(-c3ccccc3Cl)c2)CC1 | -9.78
COc1cc(Br)cc(CNC2CCCNC2=O)c1O (stereo unspecified) | 2.37
CCn1cc(CN2CC3CCCN3C[C@H]2C)c(C)n1 (stereo partly specified) | 0.951
O=C(NC1CC2(CCN(CCO)CC2)c2ccccc21)c1ccncc1 (stereo unspecified) | -9.54
OC(CNCCn1cccn1)COc1cccc(C(F)(F)F)c1 (stereo unspecified) | -19.7
c1cncc(CN2CC[C@H]3O[C@@H](COCC4CC4)CC[C@H]32)c1 | 2.19
CC(C)c1noc(CS(=O)(=O)Cc2nc(C(C)C)no2)n1 | -7.85
OC(COc1ccccc1Br)COC1CCOCC1 (stereo unspecified) | -8
Cc1csc(CN2CCC3(CC2)COC(COc2ccccn2)C3)n1 (stereo unspecified) | -113
CC(C)C(=O)Nc1cccc(C(=O)Nc2ccccn2)c1 | -2.37
O=S(=O)(C1CC1)N1CCC2(CC1)CC(Oc1ccccn1)CO2 (stereo unspecified) | -139
CCc1cc(-c2cc[nH]n2)nc(N2CCOCC2)n1 | 7.04
CCN1CCN(c2ccc(F)cc2C(C)NCc2ccncc2)CC1 (stereo unspecified) | -1.4
CC(=O)NCc1ccc(C(=O)N2CCCCC2Cn2cccn2)o1 (stereo unspecified) | -4.22
CCc1cc(C(=O)N2CCCC2c2nc(C)c(F)c(O)n2)on1 (stereo unspecified) | 0.626
CCn1ncc2c1C(COCC1CC1)CN(c1ccc(C)nn1)C2 (stereo unspecified) | 11.4
O=C(CC1CCCC1)N1CCC(c2cc3ncccc3c(O)n2)CC1 | -24.7
O=C(NCc1nncn1C1CC1)C1(c2ccccc2)CCOCC1 | 3.31
